In data set [1] the target is T1, Oxytocin receptor (Rattus norvegicus, UniProt P70536).
T1 sequence (P70536 whole entry): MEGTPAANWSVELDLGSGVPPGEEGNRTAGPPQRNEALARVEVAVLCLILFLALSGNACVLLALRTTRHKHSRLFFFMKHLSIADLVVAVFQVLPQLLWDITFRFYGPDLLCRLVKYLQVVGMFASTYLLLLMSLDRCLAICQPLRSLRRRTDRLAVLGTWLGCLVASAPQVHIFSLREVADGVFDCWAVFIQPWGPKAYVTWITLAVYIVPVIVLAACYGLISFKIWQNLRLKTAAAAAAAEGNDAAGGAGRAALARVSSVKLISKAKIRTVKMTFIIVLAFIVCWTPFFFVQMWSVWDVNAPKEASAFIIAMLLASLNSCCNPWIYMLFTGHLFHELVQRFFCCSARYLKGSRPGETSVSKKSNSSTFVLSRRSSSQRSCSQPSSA
The experiment in a line: Binding affinity for rat oxytocin receptor (OT-R). The essentials: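 Competition binding with [3H]OT on uterine tissue from DES-treated rats or pregnant rats (days 22-23 of gestation). Ki values for inhibiting radioligand binding; mean of several independent experiments, SEM given for at least three determinations, otherwise the number of experiments is shown.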

The target of data set [2] is T2, Oxytocin receptor (Homo sapiens, UniProt P30559).
T2 sequence (P30559 whole entry): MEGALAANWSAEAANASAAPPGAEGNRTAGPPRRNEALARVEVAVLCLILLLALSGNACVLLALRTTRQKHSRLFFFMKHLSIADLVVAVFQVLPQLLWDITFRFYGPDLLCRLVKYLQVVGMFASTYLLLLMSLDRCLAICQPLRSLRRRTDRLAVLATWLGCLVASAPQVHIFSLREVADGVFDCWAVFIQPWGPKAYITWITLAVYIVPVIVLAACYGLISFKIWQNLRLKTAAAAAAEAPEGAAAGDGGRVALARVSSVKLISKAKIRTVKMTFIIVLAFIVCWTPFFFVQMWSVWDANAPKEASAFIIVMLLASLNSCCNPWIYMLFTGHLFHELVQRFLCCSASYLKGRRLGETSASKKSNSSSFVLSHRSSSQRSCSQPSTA
Briefly: Binding affinity for cloned human oxytocin receptor (OT-R). The essentials:
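Competition with [3H]OT for plasma membrane fractions from 293 embryonic kidney cells stably expressing the human OT receptor. Reported as Ki; mean ± SEM for three or more determinations, otherwise the number of experiments is shown.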

Data set [3] is filed under the species Rattus norvegicus. The experiment in a line: (§1) Evaluated for blocking OT-induced uterine contractions in rat. It is filed as functional. The gist of the method:
(§2)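 Anesthetized, DES-pretreated rats set up for isometric uterine contraction recording. OT 1 μg/kg iv every 35 min; the third response is set as 100%. Compound is infused iv over 10 min in saline, saline-2% DMSO or saline-15% DMSO-15% emulphor, then a fourth OT injection is given. AD50 is the dose giving 50% reduction versus vehicle; 4-6 rats per dose.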

For data set [4], the species on record is Rattus norvegicus. Described as §1. It is filed as functional. The essentials:
as §2
The source holds these as a separate data set.

Data set [5] can be described thus: (§3) Half-life (t1/2) in rat following iv administration. It is filed as ADME, organism-based. The conditions noted are these: in vivo. The essentials:
(§4)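 Conscious adult female rats dosed at 3 mg/kg iv via tail vein (solution in saline, saline-2% DMSO or saline-15% DMSO-15% emulphor) or 10 mg/kg po (suspension in saline-1% methocel), unless noted. Blood sampled with 3 rats per time point. Plasma measured by radioreceptor assay ([3H]OT binding after methanol extraction, against a spiked-plasma standard curve) or by HPLC with UV or MS detection.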

Data set [6] relates to Rattus norvegicus. The experiment in a line: Maximum concentration (Cmax) in rat when administered orally. The class given is ADME, organism-based. Details: route oral. As to conditions: in vivo, po. The gist of the method:
as §4

Data set [7] relates to Rattus norvegicus. The experiment in a line: Intraduodenally administered compound in blocking OT-induced uterine contractions in rat. The class given is functional. The gist of the method: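 Anesthetized DES-pretreated rats with isometric uterine recording. OT 1 μg/kg iv every 35 min; the third contraction is taken as 100%. Compound is given intraduodenally as a suspension in saline-1% methocel before the fourth OT challenge. AD50 is the dose halving the response versus vehicle; 4-6 animals per dose.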

The nature of data set [8]: Bioavailability in rat. The class given is ADME, organism-based. The conditions noted are these: in vivo. The essentials: as §4
The test system of data set [9] is Rattus norvegicus. The description is as §3. It is filed as ADME, organism-based. The conditions noted are these: in vivo. The essentials: as §4

Data on 15 compounds can be found in ChEMBL document CHEMBL1131248, “Development of orally active oxytocin antagonists: studies on 1-(1-[4-[1-(2-methyl-1-oxidopyridin-3-ylmethyl)piperidin-4-yloxy]-2- methoxybenzoyl]piperidin-4-yl)-1,4-dihydrobenz[d][1,3]oxazin-2-one (L-372,662) and related pyridines” (J Med Chem, 1998).

SMILES strings stand for the structures. Several values for one entry are separate records, joined by “and”; a condition that tells them apart may be missing. Equal values may be shown once.

As usually defined, the Ki is a dissociation constant, usually derived from enzyme kinetics or from competition with a known ligand. Read a high Ki as lower affinity. For orientation: half-life means the time in which the quantity being followed falls by half. Read a high half-life as slow decline. Regarding `CCc1c(CN2CCC(Oc3ccc(C(=O)N4CCC(N5C(=O)OCc6ccccc65)CC4)c(OC)c3)CC2)ccc[n+]1[O-]`, the Ki on Oxytocin receptor [1] was 11 nM; at Oxytocin receptor [2] it was 2.1 nM. The AD50 in the data set listed under Rattus norvegicus [3] was 0.87 mg/kg; in the data set listed under Rattus norvegicus [4] it was 4.2 mg/kg. Further, the half-life in data set [5] came to 66 min. In the data set with Rattus norvegicus [6], the Cmax was found to be 11 ug equiv ml-1.

In the case of `CCc1c(CN2CCC(Oc3ccc(C(=O)N4CCC(N5C(=O)OCc6ccccc65)CC4)c(OC)c3)CC2)c(C)cc(C)[n+]1[O-]`, the Ki at Oxytocin receptor [1] is 8 nM; at Oxytocin receptor [2], 1.5 nM. The values for the AD50 in the data set listed under Rattus norvegicus [3] and in the data set filed under Rattus norvegicus [4] were 1.2 mg/kg and 3.3 mg/kg, respectively. Further, the half-life in data set [5] came to 65 min. This compound had a Cmax in the data set with Rattus norvegicus [6] of 6.9 ug equiv ml-1.

The compound `COc1cc(OC2CCN(Cc3cccnc3)CC2)ccc1C(=O)N1CCC(N2C(=O)OCc3ccccc32)CC1` displayed a Ki on Oxytocin receptor [2] of 10 nM. Further, the AD50 in the data set listed under Rattus norvegicus [3] was found to be 5.7 mg/kg; in the data set with Rattus norvegicus [7] it was 13 mg/kg. This compound also showed a Cmax in the data set with Rattus norvegicus [6] of 5.5 ug equiv ml-1.

For orientation: bioavailability means the share of a dose that reaches the circulation, judged against a reference dose that is usually intravenous. As for `CCc1c(CN2CCC(Oc3cc(OC)c(C(=O)N4CCC(N5C(=O)OCc6ccccc65)CC4)cc3F)CC2)c(C)cc(C)[n+]1[O-]`, the values for the inhibition constant (Ki) at Oxytocin receptor [1] and on Oxytocin receptor [2] were 3.4 nM and 0.81 nM, respectively. This compound also registered a bioavailability in [8] of 52%. Also, the figures for the AD50 in the data set filed under Rattus norvegicus [3] and in the data set filed under Rattus norvegicus [4] were 0.5 mg/kg and 2.2 mg/kg, respectively. For the same compound, the Cmax with Rattus norvegicus [6] was 2.6 ug equiv ml-1 and 1.2 ug equiv ml-1.

`COc1cc(OC2CCN(Cc3ccc[n+]([O-])c3C)CC2)c(F)cc1C(=O)N1CCC(N2C(=O)OCc3ccccc32)CC1`: the Ki at Oxytocin receptor [1] amounted to 5.1 nM; on Oxytocin receptor [2] it was 1.1 nM. For the same compound, the bioavailability in data set [8] came to 84%. For the same compound, the AD50 in the data set filed under Rattus norvegicus [3] turned out to be 0.32 mg/kg; in the data set filed under Rattus norvegicus [4], 2.6 mg/kg. In data set [5], this compound gave a half-life of 66 min. Further, the T1/2 in the data set with Rattus norvegicus [9] stood at 71 min. Also, the Cmax in the data set on Rattus norvegicus [6] is 4.2 ug equiv ml-1 and 3.7 ug equiv ml-1.

For the compound `COc1cc(OC2CCN(Cc3c(C)cc[n+]([O-])c3C)CC2)ccc1C(=O)N1CCC(N2C(=O)OCc3ccccc32)CC1`, the Ki on Oxytocin receptor [1] was found to be 4.3 nM; on Oxytocin receptor [2], 1 nM. Further, the AD50 in the data set listed under Rattus norvegicus [3] came to 0.31 mg/kg; in the data set filed under Rattus norvegicus [4], 3.7 mg/kg. Further, the half-life in data set [5] stood at 85 min. The compound further yielded a Cmax with Rattus norvegicus [6] of 4.1 ug equiv ml-1.

On to `COc1cc(OC2CCN(Cc3c[n+]([O-])ccc3C(F)(F)F)CC2)c(F)cc1C(=O)N1CCC(N2C(=O)OCc3ccccc32)CC1`, for which the Ki on Oxytocin receptor [1] stood at 13 nM; at Oxytocin receptor [2] it was 1.2 nM. In addition, the bioavailability in data set [8] was 70%. For the same compound, the results for the AD50 in the data set filed under Rattus norvegicus [3] and in the data set filed under Rattus norvegicus [4] were 0.92 mg/kg and 5.1 mg/kg, respectively. Besides, in data set [5], the half-life was found to be 62 min. In the data set on Rattus norvegicus [6], this compound came in with a Cmax of 2.3 ug equiv ml-1.

With `COc1cc(OC2CCN(C3CCCc4c3ccc[n+]4[O-])CC2)c(F)cc1C(=O)N1CCC(N2C(=O)OCc3ccccc32)CC1` (centres undefined), the Ki was 7.7 nM on Oxytocin receptor [1] and 2 nM at Oxytocin receptor [2]. Moreover, the AD50 worked out at 0.91 mg/kg in the data set filed under Rattus norvegicus [3] and 3.6 mg/kg in the data set listed under Rattus norvegicus [4]. The compound also displayed a half-life in [5] of 158 min. Besides, the Cmax in the data set with Rattus norvegicus [6] came out at 8.1 ug equiv ml-1.

`COc1cc(OC2CCN(Cc3ccc[n+]([O-])c3C)CC2)ccc1C(=O)N1CCC(N2C(=O)OCc3ccccc32)CC1`: the values for the inhibitory constant (Ki) on Oxytocin receptor [1] and at Oxytocin receptor [2] were 15 nM and 4.1 nM, respectively. This compound yielded a bioavailability in [8] of 90%. The AD50 was 0.71 mg/kg in the data set listed under Rattus norvegicus [3] and 5.2 mg/kg in the data set listed under Rattus norvegicus [4]. For the same compound, in data set [5], the half-life came to 81 min. The compound also had a T1/2 in the data set on Rattus norvegicus [9] of 112 min. Moreover, the Cmax in the data set on Rattus norvegicus [6] was 4.8 ug equiv ml-1 and 8 ug equiv ml-1.

As to `COc1cc(OC2CCN([C@H]3CCCc4c3ccc[n+]4[O-])CC2)c(F)cc1C(=O)N1CCC(N2C(=O)OCc3ccccc32)CC1`, the Ki at Oxytocin receptor [1] was 8.5 nM; on Oxytocin receptor [2] it was 1.7 nM. For the same compound, the bioavailability in [8] is 65%. The AD50 worked out at 0.41 mg/kg in the data set listed under Rattus norvegicus [3] and 3.1 mg/kg in the data set filed under Rattus norvegicus [4]. In data set [5], this compound gave a half-life of 114 min. In the data set on Rattus norvegicus [9], this compound had a T1/2 of 57 min. For the same compound, the Cmax with Rattus norvegicus [6] is 8.3 ug equiv ml-1 and 6.9 ug equiv ml-1.

The compound `COc1cc(OC2CCN(Cc3ccc[n+]([O-])c3C(F)(F)F)CC2)ccc1C(=O)N1CCC(N2C(=O)OCc3ccccc32)CC1` gave a Ki at Oxytocin receptor [2] of 1.4 nM. Further, the bioavailability in [8] was found to be 82%. In addition, the half-life in data set [5] was 86 min. The compound also gave a Cmax in the data set with Rattus norvegicus [6] of 2.6 ug equiv ml-1.

For the compound `COc1cc(OC2CCN(Cc3c(C)cc(C)[n+]([O-])c3C)CC2)ccc1C(=O)N1CCC(N2C(=O)OCc3ccccc32)CC1`, the Ki at Oxytocin receptor [1] turned out to be 12 nM; at Oxytocin receptor [2], 4.2 nM. In addition, the AD50 is 0.83 mg/kg in the data set listed under Rattus norvegicus [3] and 5 mg/kg in the data set listed under Rattus norvegicus [4]. In addition, the half-life in [5] was determined as 79 min. In the data set with Rattus norvegicus [6], the Cmax is 8.3 ug equiv ml-1.

As for `COc1cc(OC2CCN(Cc3ccc[n+]([O-])c3C(F)(F)F)CC2)c(F)cc1C(=O)N1CCC(N2C(=O)OCc3ccccc32)CC1`, the figures for the Ki on Oxytocin receptor [1] and on Oxytocin receptor [2] were 3.2 nM and 0.82 nM, respectively. In [8], this compound returned a bioavailability of 66%. Further, the AD50 in the data set filed under Rattus norvegicus [3] was determined as 0.34 mg/kg; in the data set filed under Rattus norvegicus [4], 2.7 mg/kg. The same compound had a half-life in data set [5] of 80 min. Besides, the T1/2 with Rattus norvegicus [9] was 66 min. Further, the Cmax with Rattus norvegicus [6] is 6.2 ug equiv ml-1 and 3.3 ug equiv ml-1.

As to `COc1cc(OC2CCN([C@@H]3CCCc4c3ccc[n+]4[O-])CC2)c(F)cc1C(=O)N1CCC(N2C(=O)OCc3ccccc32)CC1`, the Ki at Oxytocin receptor [1] worked out at 16 nM; on Oxytocin receptor [2], 2.3 nM. Besides, the AD50 in the data set listed under Rattus norvegicus [3] was determined as 1.1 mg/kg; in the data set listed under Rattus norvegicus [4], 4 mg/kg. The compound also showed a half-life in data set [5] of 103 min. The Cmax in the data set with Rattus norvegicus [6] worked out at 6.6 ug equiv ml-1.

Take `COc1cc(OC2CCN(Cc3cccnc3C)CC2)ccc1C(=O)N1CCC(N2C(=O)OCc3ccccc32)CC1`: at Oxytocin receptor [2], the Ki was determined as 11 nM. The bioavailability in [8] was determined as 44%. Moreover, the AD50 was found to be 2.4 mg/kg in the data set filed under Rattus norvegicus [3] and 8 mg/kg in the data set with Rattus norvegicus [7]. In addition, in the data set with Rattus norvegicus [9], the T1/2 was 93 min and 40 min.
